# Source: PubChem
# Scp-1 inhibitor – Scp-1 (human) phosphatase inhibition; Recombinant Scp1, phosphopeptide, malachite green phosphate absorbance; 0.88% of 340,000 active; inhibition, % at 20 µM;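 active means inhibition above about 50% at 20 µM, limit read from the data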;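 further: plate controls were DMSO wells with enzyme for no effect and wells lacking enzyme for full effect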
# Target sequence (Q9GZU7 76-261 limits assumed): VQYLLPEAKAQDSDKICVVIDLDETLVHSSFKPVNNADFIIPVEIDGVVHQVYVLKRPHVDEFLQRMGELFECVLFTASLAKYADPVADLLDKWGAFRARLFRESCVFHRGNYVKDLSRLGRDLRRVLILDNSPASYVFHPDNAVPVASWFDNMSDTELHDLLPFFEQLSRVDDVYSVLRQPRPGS
#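 Test system: SCP-1 phosphatase catalytic domain, residues 76-261 | Compound dosing: One concentration, 20 µM, with 1.0% DMSO | Schedule: 45 min room-temperature reaction, 5 min colour, 30 min stabiliser | Detection: Absorbance at 630 nm | Read-out basis: % inhibition of SCP-1 phosphate liberation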
# NadD block – NadD (S. aureus) enzyme inhibition | purified NadD enzyme, colorimetric absorbance read-out | inhibition, % at 20 µM | 0.78% of 360,000 active | AID 602399; in the data active means inhibition above about 26%
# DNMT1 inh – blocks human DNA methyltransferase DNMT1; DNMT1 molecular beacon, Hinp1I cleavage, fluorescence; inhibition (reported as % activation of signal), % at 10 µM; P26358; 0.83% of 360,000 active; AID 588458; in the data active means inhibition above about 50%
# SUMO1 PPI mod – SUMO1-SIM interaction modulation. AID 602429. 0.33% of 360,000 active. P63165. inhibition, % at 20 µM. SUMO1 binding to a labelled peptide, TR-FRET, 1 h; in the data active means inhibition above about 37%
# Target sequence (P63165 whole entry, looked up): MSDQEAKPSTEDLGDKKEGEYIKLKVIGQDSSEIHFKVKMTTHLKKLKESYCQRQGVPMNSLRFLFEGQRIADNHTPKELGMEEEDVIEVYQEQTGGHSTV
# LMPTP inh – blocks human LMPTP phosphatase. 0.22% of 360,000 active. P24666. inhibition, % at 20 µM. recombinant LMPTP-A, OMFP fluorogenic substrate, fluorescence intensity;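 active means compounds that cut the enzyme signal by at least half of the control window in the single-dose screen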;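 further: plate controls were DMSO wells with enzyme plus substrate for no effect and substrate without enzyme for full effect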
#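 Assay system: LMPTP-A enzyme. Input: 0.625 nM LMPTP-A final. Probe or stimulus: 400 µM OMFP. Compound dosing: single 20 µM dose. Schedule: 50 min dark incubation at room temperature. Detection: fluorescence intensity of OMFP turnover product. Read-out: percent inhibition versus substrate-only and uninhibited controls. Benchmarks: no-enzyme low control, uninhibited high control.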
# STEP block – inhibitors of human striatal-enriched phosphatase STEP; P54829; recombinant STEP, OMFP fluorogenic substrate, fluorescence; inhibition, % at 20 µM; 0.25% of 360,000 active;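 active means inhibition at 20 µM, scaled per plate between control wells, above about 37%, limit read from the data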;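 further: 0% = DMSO with enzyme and substrate and 100% = substrate only without enzyme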
#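 material = STEP tyrosine phosphatase | reagent = fluorogenic phosphatase substrate OMFP at 25 µM final | doses = single compound dose of 20 µM, 1% DMSO final | schedule = 20 min reaction, room temperature, in the dark | measured by = fluorescence, 480/540 nm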
# Active calls of the source: *; · = not tested or not shown; ! = not confirmed by another sample. An excerpt weighted towards active compounds, which were near 2.3% of everything screened.
SMILES,Scp-1 inhibitor,NadD block,DNMT1 inh,SUMO1 PPI mod,LMPTP inh,STEP block
CC(C)(C)S(=O)N1Cc2cc(C(=O)NCc3ccc(Oc4ccccc4)cc3)nc(-c3cccc(-c4cc5ccccc5o4)c3)c2[C@@H]1CCO (some centres undefined),·,32*,-45,-37,2,3
Cc1cccc(NC2=Nc3ccccc3N3C2=Nc2c(c(C)nn2-c2ccccc2)C3c2ccc(O)c(O)c2)c1 (centres undefined),1,62*,-6,1,5,-1
CCn1cc(C(=O)O)c(=O)c2cc(F)c(N3CCN(C(=S)NC(=O)c4cccc(C)c4)CC3)cc21,-12,5,-3,5,60*,2
O=C(OC1CCOC1=O)c1ccccc1C(=O)c1ccc(Cl)c([N+](=O)[O-])c1 (centres undefined),18,-1,12,-21,1,-3
COc1ccc(CC(=O)NCC(C)(C)N2CCOCC2)cc1,-1,4,1,-3,-2,0
COC(CNS(=O)(=O)c1cc2c3c(c1)CCN3C(=O)CC2)OC,-6,3,3,5,-1,0
O=C(O)c1ccc2c(c1)[C@@H]1C=CC[C@@H]1[C@H](c1ccccn1)N2,47,10,111*,34,2,31
CCOC(=O)C1(Cc2ccccc2)C(=O)Nc2ccccc21 (centres undefined),-10,-9,2,4,-1,-1
Cc1ccc(C(=O)ONc2ccc(N=O)cc2)cc1,-7,0,4,20,0,2
CCc1ccccc1OCC(=O)Nc1ccc(N2CCCC2)cc1C,1,23,53*,-39,5,0
Cc1ccc(/C=C/C(=O)N2CCN(S(=O)(=O)c3cccs3)CC2)o1,-5,-2,0,9,0,-2
O=C(/C=C/c1ccc(F)cc1)c1cc(Br)ccc1O,-8,-4,9,3,1,1
COc1cc(NS(=O)(=O)c2ccc(NC(C)=O)cc2)nc(OC)n1,-4,-3,2,0,-1,0
Cc1cc(=O)oc2cc(OCC(=O)N3CCC(O)CC3)c(Cl)cc12,-7,1,0,-3,-1,0
CCOC(=O)[C@]12CCCC=C1N(Cc1cccc3ccccc13)C(=O)[C@H](CC(=O)NCc1cccs1)C2,·,3,·,3,3,·
N#Cc1c(SCC(=O)Nc2nc3ccccc3s2)sc2c(O)cc(=O)[nH]c12,61*,18,91*,30,64*,12
Cc1ccc(C)n1-c1cc(S(=O)(=O)N2CCOCC2)ccc1N1CCCC1,2,35*,-10,-1,2,4
CCn1cc(C(=O)O)c(=O)c2cnc(N3CCN(C(=S)Nc4ccccc4Cl)CC3)nc21,2,-2,0,8,51*,5
Cc1cc(C)n(CCNC(=O)c2cc(COc3c(F)cccc3F)on2)n1,0,-5,1,2,-1,-2
CC(C)(C)OC(=O)NCCc1nc(NC(=O)OCc2ccccc2)sc1C(=O)O,·,·,·,-2,-1,·
O=C(CN1C(=O)/C(=C/c2ccco2)SC1=S)Nc1ccc(C(=O)O)c(O)c1,50,8,95*,78*,43,64*
Cc1nn(-c2ccccc2)c2c1C(c1ccc([N+](=O)[O-])cc1)N1C(=N2)C(=O)Nc2ccccc21 (centres undefined),0,11,-3,-13,2,8
CCOC1=C2[C@H](c3ccccc3)N(S(=O)(=O)c3ccc(C)cc3)C(C(C)(C)C)[C@H]2C(C#N)(C#N)C(C#N)(C#N)C1 (some centres undefined),·,34*,-23,8,1,1
Cc1ccccc1CN1C(=O)c2ccccc2S1(=O)=O,-4,-2,-2,44*,-1,0
O=C(O)c1cc(-c2ccco2)nc2ccc(Br)cc12,80*!,4,106*!,57*!,26,66*!
Cc1ccc(NCC(=O)N/N=C\c2ccc[nH]2)cc1,-10,9,-20,-8,0,0
Cc1ccc(-n2nc3c(c2NC(=O)c2ccc4c(c2)OCO4)CS(=O)C3)cc1 (centres undefined),6,-3,0,-2,-1,0
Cc1cccc(NNC(N)=S)c1C,-2,2,1,1,-1,1
